From ChEMBL document CHEMBL1165906, “Cytotoxic N-(fluorenyl-9-methoxycarbonyl) (Fmoc)-dipeptides: structure-activity relationships and synergistic studies” (Eur J Med Chem, 2010)
The source made the active and inactive calls. No cut-off for these calls is given here.

Legend:
MCF7 = test: Cytotoxicity against human MCF7 cells after 72 hrs by MTT assay; format: functional, cell-based; settings: MCF7, 72 h
Method in brief: (§1)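 Freshly trypsinized cells were seeded at 5000–10,000 per well in 96-well plates. […] Attached cells were given MTT (0.5 mg/ml, 1 h), solubilized in DMSO and read at 550 nm. IC₅₀ came from survival curves as mean ± S.E.M., n = 2.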

[1] = Cytotoxicity against human Hep3B cells after 72 hrs by MTT assay; format: functional, cell-based, Hep 3B2
Method in brief: (§2)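 Freshly trypsinized cells were seeded at 5000–10,000 per well in 96-well plates. Attached cells were given MTT (0.5 mg/ml, 1 h), solubilized in DMSO and read at 550 nm. IC₅₀ came from survival curves as mean ± S.E.M., n = 2.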

MDA-MB-231 = test: Cytotoxicity against human MDA-MB-231 cells after 72 hrs by MTT assay; format: functional, cell-based; settings: MDA-MB-231, 72 h; method in brief: as §1
Ca9-22 = test: Cytotoxicity against human Ca9-22 cells after 72 hrs by MTT assay; format: functional, cell-based; settings: Ca9-22, 72 h; method in brief: as §1
HepG2 = test: Cytotoxicity against human HepG2 cells after 72 hrs by MTT assay; format: functional, cell-based; settings: HepG2, 72 h; method in brief: as §2
A549 = test: Cytotoxicity against human A549 cells after 72 hrs by MTT assay; format: functional, cell-based; settings: A549, 72 h; method in brief: as §1
Hepatitis C virus [2] = test: Antiviral activity against HCV infected in human Huh7 cells assessed as inhibition of viral replication at 10 uM after 4 days; format: functional, Hepacivirus hominis; settings: Huh-7, 96 h
Method in brief: (§3)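 Ava5 cells, Huh-7 hepatoma cells carrying a subgenomic HCV replicon, seeded at 5 ×10⁴ per well in 24-well plates and treated for 4 days. Cell extracts were normalized by protein assay and 5 µg was run on 8% SDS-PAGE and transferred to PVDF. Blots were blocked in 5% skim milk and probed for NS3 with GAPDH as loading control. Signals came from HRP secondaries and ECL and were quantified by densitometry.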

Hepatitis C virus [3] = test: Antiviral activity against HCV infected in human Huh7 cells assessed as inhibition of viral replication at 5 uM after 4 days; format: functional, organism-based; settings: Hepacivirus hominis, Huh-7; method in brief: as §3

| Structure (SMILES) | IC50 (MCF7) | IC50 [1] | IC50 (MDA-MB-231) | IC50 (Ca9-22) | IC50 (HepG2) | IC50 (A549) | inhibition at 10 µM (Hepatitis C virus [2]) | inhibition (Hepatitis C virus [3]) |
| --- | --- | --- | --- | --- | --- | --- | --- | --- |
| CC(=O)OC[C@@H](Cc1ccccc1)NC(=O)[C@H](Cc1ccccc1)NC(=O)OCC1c2ccccc2-c2ccccc21 | > 55 µM | – | – | – | – | – | – | – |
| CC(=O)OC[C@H](Cc1ccccc1)NC(=O)[C@H](Cc1ccccc1)NC(=O)OCC1c2ccccc2-c2ccccc21 | > 55 µM | > 55 µM | > 55 µM | > 55 µM | > 55 µM | – | – | – |
| CC(=O)OC[C@@H](Cc1ccccc1)NC(=O)[C@H](Cc1ccc2ccccc2c1)NC(=O)OCC1c2ccccc2-c2ccccc21 | – | – | > 55 µM | – | – | – | – | – |
| CC(=O)OC[C@H](Cc1ccccc1)NC(=O)[C@H](Cc1ccc2ccccc2c1)NC(=O)OCC1c2ccccc2-c2ccccc21 | – | > 55 µM | – | – | – | – | – | – |
| CC(C)[C@H](NC(=O)OCC1c2ccccc2-c2ccccc21)C(=O)N[C@@H](COC(=O)c1ccccc1)Cc1ccccc1 | > 55 µM | – | > 55 µM | – | > 55 µM | > 55 µM | – | – |
| O=C(N[C@@H](Cc1ccccc1)C(=O)N[C@H](COC(=O)c1ccccc1)Cc1ccccc1)OCC1c2ccccc2-c2ccccc21 | > 55 µM | > 55 µM | > 55 µM | > 55 µM | > 55 µM | – | – | – |
| O=C(N[C@@H](Cc1ccc2ccccc2c1)C(=O)N[C@@H](COC(=O)c1ccccc1)Cc1ccccc1)OCC1c2ccccc2-c2ccccc21 | – | – | > 55 µM | – | – | – | – | – |
| CC(C)[C@H](NC(=O)OCC1c2ccccc2-c2ccccc21)C(=O)N[C@@H](CO)Cc1ccccc1 | > 55 µM | – | > 55 µM | – | – | > 55 µM | – | – |
| CC(=O)OC[C@@H](Cc1ccccc1)NC(=O)[C@H](Cc1ccc(O)cc1)NC(=O)OCC1c2ccccc2-c2ccccc21 | > 55 µM | – | > 55 µM | – | – | > 55 µM | – | – |
| CC(C)[C@H](NC(=O)OCC1c2ccccc2-c2ccccc21)C(=O)N[C@H](COC(=O)c1ccccc1)Cc1ccccc1 | > 55 µM | > 55 µM | > 55 µM | – | > 55 µM | > 55 µM | – | – |
| O=C(N[C@@H](Cc1c[nH]c2ccccc12)C(=O)N[C@@H](COC(=O)c1ccccc1)Cc1ccccc1)OCC1c2ccccc2-c2ccccc21 | – | – | – | – | – | – | 72% | inactive |
| O=C(N[C@@H](Cc1ccccc1)C(=O)N[C@@H](CO)Cc1ccccc1)OCC1c2ccccc2-c2ccccc21 | > 55 µM | > 55 µM | > 55 µM | > 55 µM | > 55 µM | > 55 µM | – | – |
| COc1cccc2c1C(=O)c1c(O)c3c(c(O)c1C2=O)C[C@@](O)(C(=O)CO)C[C@@H]3O[C@H]1C[C@H](N)[C@H](O)[C@H](C)O1 [DOXORUBICIN] | – | – | 0.1 µM | 1.3 µM | – | 0.4 µM | – | – |
| O=C(N[C@@H](Cc1ccccc1)C(=O)N[C@H](CO)Cc1ccccc1)OCC1c2ccccc2-c2ccccc21 | > 55 µM | > 55 µM | > 55 µM | > 55 µM | > 55 µM | > 55 µM | – | – |
| CC(=O)OC[C@H](Cc1ccccc1)NC(=O)[C@H](Cc1ccc(O)cc1)NC(=O)OCC1c2ccccc2-c2ccccc21 | > 55 µM | > 55 µM | > 55 µM | > 55 µM | – | > 55 µM | – | – |
| CC(=O)OC[C@H](Cc1ccccc1)NC(=O)[C@@H](NC(=O)OCC1c2ccccc2-c2ccccc21)C(C)C | > 55 µM | > 55 µM | > 55 µM | > 55 µM | – | > 55 µM | – | – |
| CC(C)[C@H](NC(=O)OCC1c2ccccc2-c2ccccc21)C(=O)N[C@H](CO)Cc1ccccc1 | > 55 µM | > 55 µM | > 55 µM | – | – | > 55 µM | – | – |
| O=C(N[C@@H](Cc1ccccc1)C(=O)N[C@@H](COC(=O)c1ccccc1)Cc1ccccc1)OCC1c2ccccc2-c2ccccc21 | > 55 µM | > 55 µM | > 55 µM | > 55 µM | – | – | – | – |
| O=C(N[C@@H](Cc1c[nH]c2ccccc12)C(=O)N[C@H](CO)Cc1ccccc1)OCC1c2ccccc2-c2ccccc21 | > 55 µM | > 55 µM | > 55 µM | > 55 µM | – | – | – | – |
| CC(=O)OC[C@H](Cc1ccccc1)NC(=O)[C@H](Cc1c[nH]c2ccccc12)NC(=O)OCC1c2ccccc2-c2ccccc21 | > 55 µM | > 55 µM | – | – | – | – | – | – |
| O=C(N[C@@H](Cc1ccc2ccccc2c1)C(=O)N[C@H](COC(=O)c1ccccc1)Cc1ccccc1)OCC1c2ccccc2-c2ccccc21 | > 55 µM | > 55 µM | > 55 µM | > 55 µM | > 55 µM | > 55 µM | – | – |
| O=C(N[C@@H](Cc1ccc(O)cc1)C(=O)N[C@H](COC(=O)c1ccccc1)Cc1ccccc1)OCC1c2ccccc2-c2ccccc21 | – | – | – | – | > 55 µM | – | – | – |
| O=C(N[C@@H](Cc1ccc2ccccc2c1)C(=O)N[C@H](CO)Cc1ccccc1)OCC1c2ccccc2-c2ccccc21 | > 55 µM | > 55 µM | > 55 µM | – | – | – | – | – |
| O=C(N[C@@H](Cc1ccc2ccccc2c1)C(=O)N[C@@H](CO)Cc1ccccc1)OCC1c2ccccc2-c2ccccc21 | > 55 µM | – | > 55 µM | – | – | > 55 µM | – | – |
| O=C(N[C@@H](Cc1ccc(O)cc1)C(=O)N[C@H](CO)Cc1ccccc1)OCC1c2ccccc2-c2ccccc21 | > 55 µM | – | > 55 µM | – | – | > 55 µM | – | – |
| O=C(N[C@@H](Cc1ccc(O)cc1)C(=O)N[C@@H](COC(=O)c1ccccc1)Cc1ccccc1)OCC1c2ccccc2-c2ccccc21 | > 55 µM | > 55 µM | > 55 µM | – | > 55 µM | – | 87% | inactive |
